Shown is part of a subset that was picked to be rich in hits.
UPR XBP1 act = activators of adaptive XBP1 UPR arm, primary screen, cell-based, CHO-XBP1 luciferase reporter, luminescence, uHTS; IRE1-XBP1 UPR activation; percent of tunicamycin response, DMSO as zero; activation, % at 20 µM; 0.33% of 330,000 active; AID 463104, 2010;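 active = versus positive control, 20 µM dose yields 30% or more activation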
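Material: CHO-XBP1 cells stably carrying IRE1-XBP1-driven luciferase reporter | Medium: F12 with 10% serum | Compound dosing: 20 µM single concentration, DMSO 1% | Incubation: Overnight seeding at 37 °C, 6 h compound treatment at 37 °C | Detection: Steady-Glo luminescence read | Read-out basis: % activation of reporter signal versus tunicamycin and DMSO controls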
A1 inh = caspase 3/7 activation in MEF A1-2A-BIM cells, primary screen, A1 inhibitor project, cell-based, luminescence, HTS. caspase activation, % (test concentration not listed). AID 2462, 2010. Caspase-Glo 3/7 luminescence, 3 h; percent of clofoctol response, vehicle zero. 0.066% of 330,000 active;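 active = over half of replicate activation scores above 10%, or exactly half above 10 with the replicate mean above 10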
CHOP inhibitor = inhibitors of CHOP promoter induction, primary screen, cell-based, unfolded protein response, luciferase reporter; 3.8% of 220,000 active; CHO-K1 CHOP-promoter luciferase, tunicamycin-induced, 15-18 h; inhibition, % at 10 µM;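 active = compounds that reduced the stress-induced luciferase reporter signal by more than about 70% of percent inhibition, limit read from the data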
CHOP UPR activ = activators of apoptotic CHOP UPR arm, primary screen, cell-based, CHO-CHOP luciferase reporter, luminescence, uHTS; 0.34% of 330,000 active; activation, % at 10 µM; UPR activation; percent of tunicamycin response over DMSO baseline;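 active = at 10 µM dose, activation of 40% or more, normalized to positive control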
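Evaluation: % reporter activation, DMSO baseline versus tunicamycin full activation; System: CHO-CHOP luciferase reporter cell line; Input: 500 cells/well; Incubation: 6 h compound treatment, 37 °C; Measured by: Steady-Glo luciferase luminescence; Dosing: one dose, 10 µM in 0.5% DMSO; Buffer or medium: F12 medium, 10% FBS; Benchmarks: positive tunicamycin 10 µg/mL, negative DMSO alone.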
Of the large screens only hits and unclear results are named; the others gave an inactive call.

COc1ccc2nc(NC(=O)CSc3nc(C)cc(C)n3)sc2c1	none
O=c1c2ccccc2cnn1-c1nc2ccccc2[nH]1	CHOP inhibitor 93 (no result: UPR XBP1 act, A1 inh, CHOP UPR activ)
CCN1C[C@@H]2[C@@H]3C(=O)N(C)C(=O)[C@@H]3[C@](Cc3ccccc3)(C(=O)OC)N2C1=NC1CCCCC1	none (no result: A1 inh, CHOP inhibitor)
CCOC(=O)C1CCCN(CC(=O)Nc2c(C(=O)OC)[nH]c3ccc(Br)cc23)C1 (stereo not drawn)	CHOP inhibitor 77
COc1ccc(C(=O)Sc2ccc(C)cc2)cc1OC	none
Cc1ccc(/C=C/C2=NN(Cc3ccccc3Cl)C(=O)CC2)cc1	CHOP inhibitor 73.7
O=C1CC(N2CCN(C3CC(=O)N(CCc4ccccc4)C3=O)CC2)C(=O)N1CCc1ccccc1 (stereo not drawn)	none
Cc1ccc(C(=O)Nc2cc3ccccc3oc2=O)cc1	CHOP inhibitor 104
O=[N+]([O-])c1nn(-c2ccc3c(c2)OCCO3)n(O)c1=NCCC1=CCCCC1	CHOP inhibitor 86
CCCCSc1nc(C)cc(SCC(=O)N/N=C/c2cccc(OC)c2O)n1	CHOP inhibitor 74.6
CCCc1cc(C(=O)NC2CCCCC2)no1	none
COc1ccc(NC(=O)CCCc2nc3ccccc3c(=O)[nH]2)cc1Cl	none (no result: CHOP inhibitor)
COc1ccc(CC(=O)Nc2cc3oc4ccccc4c3cc2OC)cc1	none
C[C@H](NC(=O)c1nc[nH]c1C(=O)NCCCCCN)C(=O)OCc1ccccc1	none (no result: CHOP inhibitor)
COc1ccc(-c2ccc(-c3noc(-c4ccco4)n3)c(OC)n2)cc1	CHOP inhibitor 72
COc1ccc2nc(NC(=O)CSc3nc4ccccc4o3)sc2c1	CHOP inhibitor 72
CCOC(=O)c1c(C)[nH]c(C(=O)OCC(=O)Nc2cc(Cl)ccc2OC)c1C	CHOP inhibitor 78
CCn1cnnc1SCC(=O)NCC1COc2ccccc2O1 (stereo not drawn)	none (no result: CHOP inhibitor)
COc1cc(C)ccc1OCCOc1c(C)cccc1Cl	CHOP inhibitor 71
CC1(C)CC(=O)N(c2ccc(Cl)c(Cl)c2)C(=O)C1	none (no result: CHOP inhibitor)
COc1ccc(-c2sc3ccc(-c4ccc5c(c4)OCO5)cc3c2-c2ccc(OC)nc2)cc1	none (no result: CHOP inhibitor)
COc1ccc(CN2C(=NC(=O)c3ccccc3)SC3CS(=O)(=O)CC32)cc1 (stereo not drawn)	none (no result: CHOP inhibitor)
O=C(CN1C(=O)/C(=C\c2ccc(F)cc2)Oc2ccccc21)N1CCN(c2ccccn2)CC1	CHOP inhibitor 90
CCOCCn1c(SCCc2ccccc2)nc2c1c(=O)[nH]c(=O)n2C	none
CC(C)C[C@H](NC(=O)N1CCn2c1nc1ccccc12)C(=O)N[C@@H](C(=O)O)c1ccccc1	none (no result: CHOP inhibitor)
O=c1c2ccc(Cl)cc2nc(-c2cccc(C(F)(F)F)c2)n1O	CHOP inhibitor 74
Nc1c(-c2ccccc2)cnn1-c1cccc(Cl)c1	none (no result: CHOP inhibitor)
COc1ccc(C2CC(c3ccccc3)=NN2c2ccc(N)cc2)cc1 (stereo not drawn)	CHOP inhibitor 90.7
Cc1nn(-c2ccccc2)c2nc(-c3ccncc3)cc(C(=O)NCc3ccco3)c12	CHOP inhibitor 72
CC(NC(=O)C12CC3CC(CC(O)(C3)C1)C2)c1ccc(Cl)cc1Cl (stereo not drawn)	none (no result: CHOP inhibitor)
CC(C)c1ccc(NC(=O)[C@H](NC(=O)[C@@H]2Cc3ccccc3CN2)c2ccccc2)cc1	none (no result: CHOP inhibitor)
COc1ccc(Cl)cc1NC(=O)CN(C)C(=O)Cn1cnnn1	none (no result: CHOP inhibitor)
CCOC(=O)C1CCCN(C(=O)c2ccc(C(=O)c3ccccc3)cc2)C1 (stereo not drawn)	none (no result: CHOP inhibitor)
Cc1nnc(NC(=O)c2ccc(F)c(S(=O)(=O)N3CCCCC3)c2)s1	none (no result: CHOP inhibitor)
Cc1ccccc1Cn1nc(C)c(NC(=O)c2cc(CC(C)C)on2)c1C	none
Cc1nn(-c2nnc(NCc3ccccc3)nn2)c(C)c1Br	CHOP inhibitor 73
Cc1ccccc1Cn1nnc(-c2ccc3c(c2)OCO3)n1	none
CC(=O)Nc1ccc(-c2csc(NC(=O)C3CCN(S(=O)(=O)c4cccs4)CC3)n2)cc1	CHOP inhibitor 80.6 (no result: UPR XBP1 act, CHOP UPR activ)
COc1ccccc1OCC(=O)Nc1cc(Cl)ccc1N1CCCCC1	none (no result: CHOP inhibitor)
Cc1ccccc1OCC(=O)NCCC1=CCCCC1	none
O=C(CCl)Nc1cccc(Oc2cnccn2)c1	none (no result: CHOP inhibitor)
Cc1cc(OC(=O)N2CCCCC2)cc(C)c1Cl	CHOP inhibitor 76
O=C(Nc1ccc(C(=O)O)cc1)Nc1cccc([N+](=O)[O-])c1	none
Cc1ccc(S(=O)(=O)N(CCC(=O)Nc2ccc(OC(F)(F)F)cc2)c2ccccc2)cc1	CHOP inhibitor 83.0
O=C1c2cccc3cccc(c23)C(=O)N1Nc1ccccc1	none
Cc1cc(C)cc(NC(=O)CSc2nc3nc(C)cc(C)n3n2)c1	none (no result: CHOP inhibitor)
CCOC(=O)C1CCN(CC(=O)Nc2c(C(=O)OC)[nH]c3ccc(Cl)cc23)CC1	none (no result: CHOP inhibitor)
CCC(=O)NC(=S)Nc1ccc(NC(=O)c2ccc([N+](=O)[O-])cc2Cl)cc1	none
COc1cccc(C(=O)NN2c3ccccc3CCc3ccccc32)c1	CHOP inhibitor 92 (no result: UPR XBP1 act, CHOP UPR activ)
O=C(CN1CCN(CC(=O)Nc2ccccc2Cl)CC1)NCC1(N2CCOCC2)CCCCC1	none (no result: A1 inh, CHOP inhibitor)
O=C1N(Nc2ccccc2)C(c2ccc(Br)cc2)C12CCCC2 (stereo not drawn)	CHOP inhibitor 94
CC1CCc2nn(CC(=O)Nc3ccc(F)cc3F)cc2C1 (stereo not drawn)	none
N=C1S/C(=C\c2ccc(O)cc2)C(=O)N1c1ccc(F)cc1	CHOP inhibitor 83.4
CCOCCCNC(=O)CN1CCN(Cc2ccc(Cl)cc2)C1=O	none (no result: CHOP inhibitor)
COc1ccc(-c2noc(CCCC(=O)Nc3ccc(C(N)=O)cc3)n2)cc1	CHOP inhibitor 82
CSc1ncc(CN2CCc3c([nH]c4ccccc34)C2c2cccc(O)c2)cn1 (stereo not drawn)	CHOP inhibitor 86
CCOC(=O)Cn1c(C)c(Br)c(=O)c2cccc(C)c21	CHOP inhibitor 92
CCOC(=O)c1ccccc1NC1c2ccccc2C(=O)N1c1ccc(C)cn1 (stereo not drawn)	CHOP inhibitor 85 (no result: A1 inh)
Clc1ccc(C2=Nn3c(nnc3-c3n[nH]c4c3CCC4)SC2)cc1	none (no result: CHOP inhibitor)
CCC(=O)N(Cc1cc(=O)[nH]c2ccccc12)c1ccc(C)cc1C	none (no result: CHOP inhibitor)
O=c1[nH]c(Nc2nc3ccccc3o2)nc2c1CCCC2	CHOP inhibitor 96.6
COc1ccc2nc(SCC(=O)Nc3ccc4c(c3)OCCO4)[nH]c2c1	CHOP inhibitor 76
COc1ccc(OC)c(NC(=O)c2cc3ccccc3o2)c1	none
COc1ccccc1-n1nnnc1SCC(=O)Nc1cc(C)on1	CHOP inhibitor 70
Cc1ccc(S(=O)(=O)n2nc(C)c(Br)c2C)c(C)c1C	CHOP inhibitor 88.6
CCC1CSC(Nc2ccc(C(=O)/C=C/c3ccc(Br)cc3)cc2)=N1 (stereo not drawn)	CHOP inhibitor 89
CC(=O)c1cccc(NC(=O)C(C)OC(=O)CN2C(=O)NC(C)(C)C2=O)c1 (stereo not drawn)	none (no result: CHOP inhibitor)
CCc1noc(C)c1C(=O)NNC(=O)COc1cc(C)ccc1C	none (no result: CHOP inhibitor)
